Assay results as given in ChEMBL document CHEMBL4052587, “Talarazines A-E: Noncytotoxic Iron(III) Chelators from an Australian Mud Dauber Wasp-Associated Fungus, Talaromyces sp. (CMB-W045)” (J Nat Prod, 2017).
Calls of active or inactive are those of the source. The calls are words filed in the database; no cut-off is given here.

What was measured:
[1] = Metal chelating activity of the compound assessed as fluorescence recovery of calcein-Fe3 complex formation up to 40 uM measured after overnight incubation by CAFe based fluorescence spectrophotometry
How it was run: (§1)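 Competition assay between the test chelator and a calcein–Fe(III) complex. Calcein is a fluorescent chelator with high Fe(III) affinity, and Fe(III) coordination quenches its fluorescence stoichiometrically. Relative Fe(III) affinity is inferred from the competing equilibrium, read as change in calcein fluorescence.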

[2] = tested on: Pseudomonas aeruginosa; assay: Growth inhibition of Pseudomonas aeruginosa ATCC 27853 after 24 by broth micro-dilution method; format: functional
[3] = tested on: SW-620; assay: Cytotoxicity against human SW620 cells assessed as reduction in cell viability up to 30 uM after 68 hrs by MTT assay; format: functional, cell-based
[4] = tested on: KB 3-1; assay: Cytotoxicity against human KB-3-1 cells assessed as reduction in cell viability up to 30 uM after 68 hrs by MTT assay; format: functional, cell-based
[5] = tested on: NCI-H460; assay: Cytotoxicity against human NCI-H460 cells assessed as reduction in cell viability up to 30 uM after 68 hrs by MTT assay; format: functional, cell-based
[6] = tested on: Escherichia coli; assay: Growth inhibition of Escherichia coli ATCC 25922 after 24 by broth micro-dilution method; format: functional
[7] = Metal chelating activity of the compound assessed as fluorescence recovery of calcein-Fe3 complex formation up to 10 uM measured after overnight incubation by CAFe based fluorescence spectrophotometry; how it was run: as §1
[8] = tested on: Staphylococcus aureus; assay: Growth inhibition of Staphylococcus aureus ATCC 25923 after 24 by broth micro-dilution method; format: functional
[9] = tested on: Candida albicans; assay: Growth inhibition of Candida albicans ATCC 90028 after 48 by broth micro-dilution method; format: functional

Row | Activity [1] | Activity [7] | SMILES | IC50 [2] | Activity [3] | Activity [4] | Activity [5] | IC50 [6] | IC50 [8] | IC50 [9]
1 | Active | Active | CC(=O)N[C@@H](CCCN(O)C(=O)/C=C(\C)CCO)C(=O)OCC/C(C)=C/C(=O)N(O)CCC[C@@H]1NC(=O)[C@H](CCCN(O)C(=O)/C=C(\C)CCO)NC1=O | > 30 µM | inactive | inactive | inactive | > 30 µM | > 30 µM | > 30 µM
2 |  |  | CC(=O)N[C@@H](CCCN(O)C(=O)/C=C(\C)CCO)C(=O)OCC/C(C)=C/C(=O)N(O)CCC[C@@H]1NC(=O)[C@H](CCCNC(=O)/C=C(\C)CCO)NC1=O | > 30 µM | inactive | inactive | inactive | > 30 µM | > 30 µM | > 30 µM
3 |  |  | C/C(=C\C(=O)NCCC[C@@H]1NC(=O)[C@H](CCCN(O)C(=O)/C=C(\C)CCO)NC1=O)CCO | > 30 µM | inactive | inactive | inactive | > 30 µM | > 30 µM | > 30 µM
4 | Active | Active | C/C(=C\C(=O)N(O)CCC[C@@H]1NC(=O)[C@H](CCCN(O)C(=O)/C=C(\C)CCO)NC1=O)CCO | > 30 µM | inactive | inactive | inactive | > 30 µM | > 30 µM | > 30 µM
5 |  |  | C/C(=C\C(=O)NCCC[C@@H]1NC(=O)[C@H](CCCNC(=O)/C=C(\C)CCO)NC1=O)CCO | > 30 µM | inactive | inactive | inactive | > 30 µM | > 30 µM | > 30 µM
6 |  |  | CC(=O)N[C@@H](CCCN(O)C(=O)/C=C(\C)CCO)C(=O)OCC/C(C)=C/C(=O)NCCC[C@@H]1NC(=O)[C@H](CCCNC(=O)/C=C(\C)CCO)NC1=O | > 30 µM | inactive | inactive | inactive | > 30 µM | > 30 µM | > 30 µM
7 |  |  | CC(=O)N[C@@H](CCCN(O)C(=O)/C=C(\C)CCO)C(=O)OCC/C(C)=C/C(=O)NCCC[C@@H]1NC(=O)[C@H](CCCN(O)C(=O)/C=C(\C)CCO)NC1=O | > 30 µM | inactive | inactive | inactive | > 30 µM | > 30 µM | > 30 µM
